Here are results for 13 compounds from PubChem BioAssay.

The nature of assay [1]: inhibitors of TNFa-induced NFkB p65 translocation, primary screen, imaging, HUVEC, MLSMR starter and 10KST1 sets (AID 438;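 active means inhibition above 20% together with a positive visual image hit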;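 further: compound added about 3h40 before a 20 min TNFalpha stimulation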;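 on inhibition: signal is the nuclear over cytoplasmic p65 intensity ratio per well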). The conditions noted are these: HUVEC TNFa-induced p65 nuclear translocation; cell count: measured here: nuclei count (cytotoxicity indicator), at 2.08 µM; inhibition: at 2 µM, stronger effect = higher value, 0% TNFa-plus-vehicle, 100% no-TNFa wells.
Assay [2] in a line: inhibitors of mutant huntingtin aggregation, primary screen, imaging, exon1htt(103Q)mCFP cells, high-content imaging (AID 483;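 active means visual image review flags a hit and inhibition of aggregation exceeds 20%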;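 further: compound exposure lasted 3 days before fixation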;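 on nuclei count: percent of the per-plate median nuclei count of sample wells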). The conditions noted are these: exon1htt(103Q)mCFP cell line, aggregate imaging, at 2 µM; inhibition of aggregation: stronger effect = higher value; nuclei count: measured here: cell count, toxicity.
The nature of assay [3]: inhibitors of E-selectin induction by TNFa, primary screen, imaging, HUVEC, immunofluorescence, MLSMR starter and 10KST1 sets (AID 487;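 active means visually confirmed hit in the image check and inhibition above 20%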;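 on inhibition: signal is fraction of cell area covered by stained E-selectin grains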;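 on nuclei count: 100% = median nuclei count of all wells on the same plate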). The conditions noted are these: HUVEC TNFalpha-induced E-selectin immunofluorescence imaging, at 2 µM; inhibition: stronger effect = higher value; nuclei count: measured here: cell number, toxicity.
In assay [4] the target is Voltage-gated potassium channel subunit beta-2 (Rattus norvegicus) (UniProt P62483). Put plainly: KvBeta enzyme negative modulators, primary screen, biochemical, NADPH fluorescence (AID 622).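 Further: slope of raw intensity against log time taken from 70 to 1610 s.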 The conditions noted are these: recombinant KvBeta, 4-cyanobenzaldehyde reduction, at 10 µM, stronger effect = higher value.
The target is the same in assay [5]. Put plainly: KvBeta positive modulators, primary screen, biochemical, NADPH fluorescence (AID 623;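 active means NADPH fluorescence slope more negative than the mean of all samples by about 3 SD, 99.7% confidence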;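 further: fluorescence intensity change per second fitted from 20 to 320 s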). The conditions noted are these: Recombinant KvBeta, NADPH fluorescence decrease slope, 10 min; at 10 µM; stronger effect = lower value.
Assay [6] has as its target Muscarinic acetylcholine receptor M4 (Homo sapiens) (UniProt P08173). Put plainly: compounds altering M4/GIRK thallium flux, either direction, primary screen, M4 allosteric agonist project, cell-based, HEK293 M4/GIRK, BTC-AM (AID 625;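 active means fluorescence slope after compound addition differing from the mean of all tested samples at 99.7% confidence, mostly higher but some lower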;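 further: thallium influx through GIRK channels coupled to M4 in HEK293 cells with BTC-AM dye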). The conditions noted are these: at 10 µM, actives lie on both sides. A digest of the protocol: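 Material: M4/GIRK1/GIRK2 stable HEK293 cell line. Medium: pH 7.3 thallium assay buffer. Dosing: single compound concentration, 10 µM final. Schedule: 1 h dye loading, 2 min kinetic read. Measured by: kinetic fluorescence with BTC-AM dye. Read-out: post-addition slope, 15–24 s, of baseline-normalized fluorescence. Benchmarks: carbachol and DMSO controls.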

The nature of assay [7]: inhibitors of Sendai virus-induced IRF3 signaling, primary screen, TLR/RLR signaling modifier project, cell-based, Sendai virus stimulus, luciferase, 10K MLSCN set (AID 602276;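 active means inhibition at or above 50% at 10 µM; inactive means inhibition below 50%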;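 further: firefly luciferase from ISG56 promoter only with Renilla not read in this screen; 0% = Sendai virus plus DMSO and 100% = medium plus DMSO without virus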). The conditions noted are these: HEK293 RL24 IRF3 luciferase reporter, at 10 µM, stronger effect = higher value. Background: A reporter such as luciferase makes a cellular process visible.
Assay [8] in a line: inhibitors of poly I:C-induced TLR3 signaling, primary screen, cell-based, poly I:C stimulus, luciferase, 10K MLSCN set (AID 602277;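 active means inhibition of the reporter signal at or above 50%; inactive means inhibition below 50%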). The following applies: HEK293-TLR3 RL24 IRF3 luciferase reporter, at 10 µM, stronger effect = higher value.

Calls of active or inactive are those of the source.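 How the source made its calls, unless noted: active means fluorescence slope higher than the sample average by over 3 SD (cut at about -0.22 in these data, passing the limit was not always enough); inactive means the rest.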

Voltage-gated potassium channel subunit beta-2 (Rattus norvegicus), sequence (P62483 whole entry, looked up): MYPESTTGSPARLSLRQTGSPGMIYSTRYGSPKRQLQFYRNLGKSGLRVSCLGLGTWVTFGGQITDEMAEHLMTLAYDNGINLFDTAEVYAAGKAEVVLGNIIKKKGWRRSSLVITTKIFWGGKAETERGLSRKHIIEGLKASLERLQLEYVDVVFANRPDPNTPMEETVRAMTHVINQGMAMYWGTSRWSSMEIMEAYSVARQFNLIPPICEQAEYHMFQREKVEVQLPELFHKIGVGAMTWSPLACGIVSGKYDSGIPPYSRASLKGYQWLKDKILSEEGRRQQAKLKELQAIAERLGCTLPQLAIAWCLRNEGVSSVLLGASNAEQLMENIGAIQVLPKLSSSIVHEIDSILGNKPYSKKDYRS
Muscarinic acetylcholine receptor M4 (Homo sapiens), sequence (P08173 whole entry, looked up): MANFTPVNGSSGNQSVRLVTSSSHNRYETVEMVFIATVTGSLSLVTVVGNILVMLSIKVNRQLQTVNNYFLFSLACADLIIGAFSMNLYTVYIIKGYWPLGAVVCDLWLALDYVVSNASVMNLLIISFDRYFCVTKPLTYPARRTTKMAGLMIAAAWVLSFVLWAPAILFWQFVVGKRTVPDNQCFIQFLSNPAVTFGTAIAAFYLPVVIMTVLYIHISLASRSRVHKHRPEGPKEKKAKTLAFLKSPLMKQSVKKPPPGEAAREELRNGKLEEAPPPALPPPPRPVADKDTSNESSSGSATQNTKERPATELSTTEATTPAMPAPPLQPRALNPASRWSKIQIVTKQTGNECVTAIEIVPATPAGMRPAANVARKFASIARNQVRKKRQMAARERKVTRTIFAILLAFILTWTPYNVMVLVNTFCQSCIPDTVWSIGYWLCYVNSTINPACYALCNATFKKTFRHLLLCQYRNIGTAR

Take `Cc1cc(/C=N/n2cnnc2)c(C)n1-c1ccc(Cl)cc1Cl`: the cell count in assay [1] stood at 485. Further, the inhibition in assay [1] was 7.6% (inactive); in assay [3], -275% (inactive); in assay [7] it was 17.2% (inactive); in assay [8] it was 16.7% (inactive). The inhibition of aggregation in assay [2] is -10.2% (inactive). The nuclei count in assay [2] worked out at 94.2%; in assay [3], 135%. Further, the values for the fluorescence slope in assay [4] and in assay [6] were -0.294 (inactive) and 0.00517 (inactive), respectively. In addition, in assay [5], the NADPH fluorescence slope was -3e-05 (inactive).

In the case of `O=C(Nc1ccccc1C(=O)N1CCOCC1)c1ccncc1`, in assay [1], the cell count came to 389. The inhibition in assay [1] was 0.7% (inactive); in assay [3], -97.8% (inactive); in assay [7], 5.72% (inactive); in assay [8] it was 17.1% (inactive). The inhibition of aggregation in assay [2] was 5.4% (inactive). Besides, the nuclei count in assay [2] turned out to be 107%; in assay [3], 105%. Besides, the values for the fluorescence slope in assay [4] and in assay [6] were -0.579 (inactive) and 0.00647 (inactive), respectively. Besides, the NADPH fluorescence slope in assay [5] is -3.8e-05 (inactive).

As to `Clc1ccc(Cn2ncc3c(NCc4cccnc4)ncnc32)cc1`, the cell count in assay [1] worked out at 321. Besides, the inhibition was -13.5% (inactive) in assay [1], 41.6% (inactive) in assay [3], 13.3% (inactive) in assay [7] and -35.2% (inactive) in assay [8]. The inhibition of aggregation in assay [2] was -3.5% (inactive). The nuclei count in assay [2] came to 113%; in assay [3], 82%. The figures for the fluorescence slope in assay [4] and in assay [6] were -0.55 (inactive) and 0.00407 (inactive), respectively. The NADPH fluorescence slope in assay [5] is -0.000128 (inactive).

Consider `O=C(CSC1=NCCS1)NCc1ccco1`, for which the cell count in assay [1] worked out at 294. Moreover, the inhibition was 0.2% (inactive) in assay [1], -109% (inactive) in assay [3], -13.7% (inactive) in assay [7] and -22.5% (inactive) in assay [8]. In addition, the inhibition of aggregation in assay [2] is 16.5% (inactive). The nuclei count in assay [2] came to 87.2%; in assay [3] it was 108%. The values for the fluorescence slope in assay [4] and in assay [6] were -0.268 (inactive) and 0.00551 (inactive), respectively. Moreover, the NADPH fluorescence slope in assay [5] is 1.6e-06 (inactive).

On to `CCCC(=O)Nc1ccc(NC(=O)c2cccs2)cn1`, for which, in assay [1], the cell count was 425. Further, the inhibition is 6.7% (inactive) in assay [1], -445% (inactive) in assay [3], -12.8% (inactive) in assay [7] and -57.7% (inactive) in assay [8]. Besides, the inhibition of aggregation in assay [2] is 10.4% (inactive). Moreover, the values for the nuclei count in assay [2] and in assay [3] were 106% and 140%, respectively. Besides, the fluorescence slope in assay [4] is -0.578 (inactive); in assay [6] it was 0.00548 (inactive). Besides, the NADPH fluorescence slope in assay [5] was -3.4e-05 (inactive).

Take `CCN(CC)S(=O)(=O)c1ccc(N2CCCC2)c(C(=O)OCC(=O)/C(C#N)=C(\C)N)c1`: the cell count in assay [1] came out at 560. For the same compound, the inhibition in assay [1] is -16% (inactive); in assay [3], 8.4% (inactive); in assay [7] it was 15.9% (inactive); in assay [8], 24.1% (inactive). The inhibition of aggregation in assay [2] was 6.5% (inactive). Besides, the nuclei count turned out to be 98.3% in assay [2] and 101% in assay [3]. For the same compound, the fluorescence slope was -0.428 (inactive) in assay [4] and 0.00583 (inactive) in assay [6]. For the same compound, the NADPH fluorescence slope in assay [5] was 6.6e-05 (inactive).

`O=c1oc2ccccc2n1CCc1ccccc1`: in assay [1], the cell count is 470. Moreover, the inhibition in assay [1] is -4.6% (inactive); in assay [3], -76.9% (inactive); in assay [7], -4.32% (inactive); in assay [8], -4.85% (inactive). The inhibition of aggregation in assay [2] was 0% (inactive). In addition, the values for the nuclei count in assay [2] and in assay [3] were 88.3% and 238%, respectively. For the same compound, the results for the fluorescence slope in assay [4] and in assay [6] were -0.522 (inactive) and 0.00443 (inactive), respectively. Besides, the NADPH fluorescence slope in assay [5] is -0.000209 (inactive).

Take `CC(=O)N1c2c(cc(Br)cc2S(=O)(=O)N2CCN(c3ccccn3)CC2)CC1C` (stereo not drawn): in assay [1], the cell count was 365. Besides, the inhibition is -15.4% (inactive) in assay [1], -49.9% (inactive) in assay [3], 15.6% (inactive) in assay [7] and 6.87% (inactive) in assay [8]. In assay [2], the inhibition of aggregation was 21.2% (inactive). Moreover, the nuclei count in assay [2] worked out at 93.1%; in assay [3], 128%. Besides, the fluorescence slope is -0.523 (inactive) in assay [4] and 0.00651 (inactive) in assay [6]. In addition, the NADPH fluorescence slope in assay [5] was -0.000101 (inactive).

In the case of `Cc1ncc(CO)c2c1OC(C)(C)OC2`, in assay [1], the cell count is 373. Moreover, the inhibition in assay [1] was 2.5% (inactive); in assay [3], -39.2% (inactive); in assay [7], 8.62% (inactive); in assay [8], 15.1% (inactive). Moreover, the inhibition of aggregation in assay [2] is -26.3% (inactive). Moreover, the figures for the nuclei count in assay [2] and in assay [3] were 106% and 97.7%, respectively. The fluorescence slope in assay [4] was -0.515 (inactive); in assay [6], 0.00488 (inactive). Besides, the NADPH fluorescence slope in assay [5] was -0.0002 (inactive).

Consider `Cc1c2c(nc3nc4ccccc4n13)CC(C)(C)CC2=O`, for which the cell count in assay [1] amounted to 632. The inhibition was 8.2% (inactive) in assay [1], -63.4% (inactive) in assay [3], 16.3% (inactive) in assay [7] and 28.8% (inactive) in assay [8]. In addition, the inhibition of aggregation in assay [2] is -6.2% (inactive). The results for the nuclei count in assay [2] and in assay [3] were 109% and 106%, respectively. Besides, the figures for the fluorescence slope in assay [4] and in assay [6] were -0.603 (inactive) and 0.00409 (inactive), respectively. Besides, the NADPH fluorescence slope in assay [5] is -2.5e-05 (inactive).

For the compound `CCOC(=O)CSc1nnc(CNC(=O)c2ccc(S(=O)(=O)N3CCCC3)cc2)n1C`, the cell count in assay [1] came to 617. The inhibition in assay [1] was 1.2% (inactive); in assay [3], -54.4% (inactive); in assay [7], 12.8% (inactive); in assay [8], 18.7% (inactive). Besides, in assay [2], the inhibition of aggregation was 1.3% (inactive). Besides, the nuclei count in assay [2] came out at 96.9%; in assay [3] it was 122%. Besides, the fluorescence slope was -0.58 (inactive) in assay [4] and 0.00697 (inactive) in assay [6]. In addition, in assay [5], the NADPH fluorescence slope is -8.2e-06 (inactive).

On to `Cc1cccc(NCc2ccccc2O)c1`, for which the cell count in assay [1] came to 454. In addition, the inhibition in assay [1] was 4.9% (inactive); in assay [3], 10.3% (inactive); in assay [7] it was 10.1% (inactive); in assay [8], 3.99% (inactive). The inhibition of aggregation in assay [2] is 1.3% (inactive). For the same compound, the nuclei count in assay [2] is 94.5%; in assay [3] it was 104%. In addition, the fluorescence slope in assay [4] was -0.55 (inactive); in assay [6], 0.00568 (inactive). Further, the NADPH fluorescence slope in assay [5] is -2.3e-05 (inactive).

With `CC1=C(C(=O)OCCOC(C)C)C(c2cc3c(cc2Br)OCO3)C2=C(CCCC2=O)N1` (stereo not drawn), the cell count in assay [1] stood at 446. Moreover, the inhibition was 0.2% (inactive) in assay [1], -37.4% (inactive) in assay [3], 20.8% (inactive) in assay [7] and 26.6% (inactive) in assay [8]. Besides, the inhibition of aggregation in assay [2] is 8.5% (inactive). For the same compound, the nuclei count in assay [2] stood at 41.8%; in assay [3] it was 105%. Besides, the values for the fluorescence slope in assay [4] and in assay [6] were -0.485 (inactive) and 0.00686 (inactive), respectively. The NADPH fluorescence slope in assay [5] is 6.8e-05 (inactive).

A word on the inhibition: it is the change of the read-out against control, counted positive when it falls.
